Experimental data collected from several papers.
PDE10A: cAMP and cAMP-inhibited cGMP 3',5'-cyclic phosphodiesterase 10A (PDE10A, Homo sapiens, UniProt Q9Y233)
SLC6A3: Sodium-dependent dopamine transporter (SLC6A3, Homo sapiens, UniProt Q01959)

COc1ccc(-c2cccc(Cc3ncnc4cc(OC)c(OC)cc34)c2)cc1OC  inhibition (PDE10A; enzyme activity, inhibitor, FP; 0.1 µM): 85%
CNC(=O)[C@@]12C[C@@H]1[C@@H](n1cnc3c(NCc4cccc(Cl)c4)nc(C#Cc4ccc(Cl)s4)nc31)[C@H](O)[C@@H]2O  inhibition (SLC6A3; ligand displacement, radioligand; 10 µM): 75%
Cc1cc(F)cc2c(CCC(=O)N[C@@H]3C(=O)NC[C@H]3O)c(-c3ccc(F)cc3)[nH]c12  inhibition (SLC6A3; cell-free assay; 10 µM): 17%
COc1ccc2c(Cc3cccc(-c4ccccc4)c3)ncnc2c1  inhibition (PDE10A; enzyme activity, inhibitor, FP; 0.1 µM): 22%
OC[C@@]12C[C@@H]1[C@@H](n1cnc3c(NCCCCCCc4ccccc4)nc(I)nc31)[C@H](O)[C@@H]2O  inhibition (SLC6A3; ligand displacement, radioligand; 10 µM): 79%
COc1cc2ncnc(Cc3cccc4ccccc34)c2cc1OC  inhibition (PDE10A; enzyme activity, inhibitor, FP; 0.1 µM): 56%
CCOC(=O)[C@@]12C[C@@H]1[C@@H](n1ccc3c(NCCCCCCCc4ccccc4)nc(C#Cc4ccccc4)nc31)[C@H](O)[C@@H]2O  inhibition (SLC6A3; ligand displacement, radioligand; 10 µM): 25%
CCN1/C(=C/C(C)=O)Sc2ccc(F)cc21  inhibition (SLC6A3; ligand displacement, radioligand; 10 µM): 1.26%
NC(=O)CC[C@H](N)C(=O)NCC(=O)NCC(=O)N[C@@H](CC(=O)O)C(=O)N[C@@H](Cc1ccccc1)C(=O)O  inhibition (Angiotensin-converting enzyme (ACE, Homo sapiens, UniProt P12821); enzyme activity, inhibitor; 1.4 mM): 49.9%
C#Cc1cc(-c2cc(Nc3nc(N[C@@H](C)c4ccc(F)cn4)ncc3Cl)n[nH]2)ccc1C=O  inhibition (Activated CDC42 kinase 1 (TNK2, Homo sapiens, UniProt Q07912); enzyme activity, inhibitor; 0.2 µM): 73.3%
CCOC(=O)[C@@]12C[C@@H]1[C@@H](n1cnc3c(NCc4cccc(Cl)c4)nc(I)nc31)[C@H](O)[C@@H]2O  inhibition (SLC6A3; ligand displacement, radioligand; 10 µM): 37%
CN(C)CCOC(=O)COc1ccc(Cl)cc1  inhibition (Peroxisome proliferator-activated receptor gamma (PPARG, Homo sapiens, UniProt P37231); cell-free assay, TR-FRET; 1 µM): 3.65%
Cc1cc(O)c(-c2ccc([C@@H](C)CN(C)C)cc2)c2c1[nH]c(=O)c1sccc12  inhibition (Ephrin type-B receptor 4 (EPHB4, Homo sapiens, UniProt P54760); cell-free assay, inhibitor; 0.1 µM): -4.58%
COc1cc2ncnc(Cc3cccc(-c4ccccc4)c3C)c2cc1OC  inhibition (PDE10A; enzyme activity, inhibitor, FP; 0.1 µM): 54%
CCOC(=O)[C@@]12C[C@@H]1[C@@H](n1cnc3c(Nc4ccccc4)nc(C#Cc4ccc(Cl)s4)nc31)[C@H](O)[C@@H]2O  inhibition (SLC6A3; ligand displacement, radioligand; 10 µM): 89%
c1ccc(-c2cccc(Cc3nccc4ccccc34)c2)cc1  inhibition (PDE10A; enzyme activity, inhibitor, FP; 0.1 µM): 0%
NC/C(=C\F)COc1cccc(Cn2c(=S)[nH]c(=O)c3[nH]cnc32)c1  inhibition (D(3) dopamine receptor (DRD3, Homo sapiens, UniProt P35462); ligand displacement, radioligand; 10 µM): < 50%
COc1ccc2c(Cc3ccc(OC)c(OC)c3)ncnc2c1  inhibition (PDE10A; enzyme activity, inhibitor, FP; 0.1 µM): 22%
CCOC(=O)[C@@]12C[C@@H]1[C@@H](n1cnc3c(NCCCCc4ccccc4)nc(I)nc31)[C@H](O)[C@@H]2O  inhibition (SLC6A3; ligand displacement, radioligand; 10 µM): 19%
